The subject of one assay is Caenorhabditis elegans. As to the kind of experiment: Insecticidal activity against fourth-instar larva of Caenorhabditis elegans assessed as mortality after 5 days. The class given is functional, organism-based.
The next assay concerns Plutella xylostella. As to the kind of experiment: Insecticidal activity against Plutella xylostella infected in cabbage leaves assessed as mortality after 5 days by leaf-disc method. The class given is functional, organism-based.
For the next assay, the system named is Sitobion avenae. As to the kind of experiment: Insecticidal activity against second-instar larva of Sitobion avenae infected in cabbage leaves assessed as mortality after 5 days by leaf-disc method. The class given is functional.
The test system of another assay is Diabrotica balteata. As to the kind of experiment: Insecticidal activity against Diabrotica balteata infected in cabbage leaves assessed as mortality after 5 days by leaf-disc method. The class given is functional.
Another assay has as its system P388. Briefly: Cytotoxicity against mouse P388 cells. Conditions: read-out: ED50 (the source's name). Type of assay: functional.
The subject of the next assay is SMMC-7721. As to the kind of experiment: Cytotoxicity against human SMMC7721 cells after 72 hrs by MTT assay. The class given is functional, cell-based. The method, boiled down: (§1)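 Human tumour cell panel (HL-60, Bel7402, HepG2, SMMC-7721) with doxorubicin as the positive control.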
Another assay deals with HepG2. Briefly: Cytotoxicity against human HepG2 cells after 72 hrs by MTT assay. The class given is functional, cell-based. In a few lines:
as §1
On the technique in general: Tetrazolium dyes change colour on reduction, which living cells bring about.

Each structure is given as a SMILES string. Calls of active or inactive are those of the source. The rule behind the calls is not given here.

As to `CC1(C)OC(=O)C=C[C@]2(C)[C@H]3[C@@H](O)[C@H](O)[C@]4(C)[C@@H](C(=O)C[C@H]4c4ccoc4)[C@]3(C)[C@H](O)C[C@@H]12`, the result in the assay with Caenorhabditis elegans, in the assay with Plutella xylostella, in the assay with Sitobion avenae and in the assay with Diabrotica balteata was Active.
Consider `CC(=O)O[C@H]1CC(=O)OC(C)(C)[C@@H]2C[C@@H](O)[C@]3(C)[C@H]([C@@H](O)[C@H](OC(=O)c4cccnc4)[C@@]4(C)[C@H](c5ccoc5)C[C@H]5O[C@@]534)[C@@]12C`, for which the outcome in the assay on Sitobion avenae and in the assay on Diabrotica balteata was Active.
Consider `CC(=O)O[C@@H]1C[C@H](O)[C@@]23CO[C@H](O)[C@]1(C)[C@@H]2C[C@@H](O)[C@]1(C)[C@@H]3C(=O)C[C@@]2(C)[C@H](c3ccoc3)C[C@H]3O[C@]312` [AMOORASTATIN], for which, in the assay on P388, the EC50 is less than 0.065 µg/mL.
Regarding `CN1COCN(Cc2cnc(Cl)s2)/C1=N\[N+](=O)[O-]`, the result in the assay with Sitobion avenae was Active.
Consider `CC(=O)O[C@H]1CC(=O)OC(C)(C)[C@@H]2C[C@@H](OC(C)=O)[C@]3(C)[C@H]([C@@H](O)[C@H](O)[C@@]4(C)[C@H](c5ccoc5)C[C@H]5O[C@@]534)[C@@]12C`, for which the outcome with Diabrotica balteata was Active.
In the case of `CCC(C)C(=O)OC1OC[C@@]23[C@H]4C(=O)[C@H](O)[C@@]5(C)[C@H](c6ccoc6)C[C@H]6O[C@]65[C@]4(C)[C@H](O)C[C@H]2[C@]1(C)[C@H](OC(C)=O)[C@H](O)[C@@H]3OC(C)=O` (some centres not stated) [APHANASTATIN], in the assay with P388, the EC50 is less than 0.065 µg/mL.
With `COC(=O)N(C(=O)N1CO[C@@]2(C(=O)OC)Cc3cc(Cl)ccc3C2=N1)c1ccc(OC(F)(F)F)cc1`, the outcome with Sitobion avenae was Active.
As for `CC1(C)OC(=O)C=C[C@]2(C)[C@H]3[C@@H](O)[C@H](O)[C@@]4(C)[C@H](c5ccoc5)C[C@@H](O)[C@]45O[C@H](C[C@@H]12)[C@]35C`, the outcome in the assay on Caenorhabditis elegans, with Plutella xylostella, in the assay with Sitobion avenae and in the assay on Diabrotica balteata was Active.
As to `COc1cccc2c1C(=O)c1c(O)c3c(c(O)c1C2=O)C[C@@](O)(C(=O)CO)C[C@@H]3O[C@H]1C[C@H](N)[C@H](O)[C@H](C)O1`, the outcome in the assay on SMMC-7721 and in the assay on HepG2 was Active.

(Values after ChEMBL document CHEMBL2390822, “Bioactive terpenoids from the fruits of Aphanamixis grandifolia” (J Nat Prod, 2013).)
